Calls of active or inactive are those of the source.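 The calls were made as follows, unless noted: active = fluorescence slope higher than the sample average by over 3 SD (cut at about -0.22 in these data, passing the limit was not always enough); inactive = the rest.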
Legend:
[1] = inhibitors of TNFa-induced NFkB p65 translocation, primary screen, imaging, HUVEC, MLSMR starter and 10KST1 sets (AID 438;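 active = inhibition above 20% together with a positive visual image hit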;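 also: compound added about 3h40 before a 20 min TNFalpha stimulation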;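 as to inhibition: signal is the nuclear over cytoplasmic p65 intensity ratio per well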); conditions: HUVEC TNFa-induced p65 nuclear translocation; cell count: measured here: nuclei count (cytotoxicity indicator), at 2.08 µM; inhibition: at 2 µM, stronger effect = higher value, 0% TNFa-plus-vehicle, 100% no-TNFa wells
[2] = inhibitors of mutant huntingtin aggregation, primary screen, imaging, exon1htt(103Q)mCFP cells, high-content imaging (AID 483;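 active = visual image review flags a hit and inhibition of aggregation exceeds 20%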;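 also: compound exposure lasted 3 days before fixation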;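 as to nuclei count: percent of the per-plate median nuclei count of sample wells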); conditions: exon1htt(103Q)mCFP cell line, aggregate imaging, at 2 µM; inhibition of aggregation: stronger effect = higher value; nuclei count: measured here: cell count, toxicity
[3] = inhibitors of E-selectin induction by TNFa, primary screen, imaging, HUVEC, immunofluorescence, MLSMR starter and 10KST1 sets (AID 487;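 active = visually confirmed hit in the image check and inhibition above 20%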;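 as to inhibition: signal is fraction of cell area covered by stained E-selectin grains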;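 as to nuclei count: 100% = median nuclei count of all wells on the same plate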); conditions: HUVEC TNFalpha-induced E-selectin immunofluorescence imaging, at 2 µM; inhibition: stronger effect = higher value; nuclei count: measured here: cell number, toxicity
[4] = biological target: Voltage-gated potassium channel subunit beta-2 (Rattus norvegicus) (UniProt P62483); assay: KvBeta enzyme negative modulators, primary screen, biochemical, NADPH fluorescence (AID 622); conditions: recombinant KvBeta, 4-cyanobenzaldehyde reduction, at 10 µM, stronger effect = higher value;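 also: slope of raw intensity against log time taken from 70 to 1610 s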
Sequence of Voltage-gated potassium channel subunit beta-2 (Rattus norvegicus) (P62483 whole entry, looked up): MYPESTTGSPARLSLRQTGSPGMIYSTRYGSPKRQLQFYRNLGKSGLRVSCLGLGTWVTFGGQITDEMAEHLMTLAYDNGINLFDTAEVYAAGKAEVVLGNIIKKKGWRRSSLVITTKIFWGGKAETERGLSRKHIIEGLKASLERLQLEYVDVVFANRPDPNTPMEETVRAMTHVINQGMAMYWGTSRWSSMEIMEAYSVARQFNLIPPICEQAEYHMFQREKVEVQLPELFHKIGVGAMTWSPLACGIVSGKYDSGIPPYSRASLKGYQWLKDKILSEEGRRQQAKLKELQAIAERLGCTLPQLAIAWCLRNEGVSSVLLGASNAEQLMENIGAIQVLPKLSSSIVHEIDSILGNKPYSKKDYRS

[5] = biological target: Voltage-gated potassium channel subunit beta-2 (Rattus norvegicus) (UniProt P62483); assay: KvBeta positive modulators, primary screen, biochemical, NADPH fluorescence (AID 623;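 active = NADPH fluorescence slope more negative than the mean of all samples by about 3 SD, 99.7% confidence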;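 also: fluorescence intensity change per second fitted from 20 to 320 s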); conditions: Recombinant KvBeta, NADPH fluorescence decrease slope, 10 min; at 10 µM; stronger effect = lower value
[6] = biological target: Muscarinic acetylcholine receptor M4 (Homo sapiens) (UniProt P08173); assay: compounds altering M4/GIRK thallium flux, either direction, primary screen, M4 allosteric agonist project, cell-based, HEK293 M4/GIRK, BTC-AM (AID 625;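 active = fluorescence slope after compound addition differing from the mean of all tested samples at 99.7% confidence, mostly higher but some lower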;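 also: thallium influx through GIRK channels coupled to M4 in HEK293 cells with BTC-AM dye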); conditions: at 10 µM, actives lie on both sides
Sequence of Muscarinic acetylcholine receptor M4 (Homo sapiens) (P08173 whole entry, looked up): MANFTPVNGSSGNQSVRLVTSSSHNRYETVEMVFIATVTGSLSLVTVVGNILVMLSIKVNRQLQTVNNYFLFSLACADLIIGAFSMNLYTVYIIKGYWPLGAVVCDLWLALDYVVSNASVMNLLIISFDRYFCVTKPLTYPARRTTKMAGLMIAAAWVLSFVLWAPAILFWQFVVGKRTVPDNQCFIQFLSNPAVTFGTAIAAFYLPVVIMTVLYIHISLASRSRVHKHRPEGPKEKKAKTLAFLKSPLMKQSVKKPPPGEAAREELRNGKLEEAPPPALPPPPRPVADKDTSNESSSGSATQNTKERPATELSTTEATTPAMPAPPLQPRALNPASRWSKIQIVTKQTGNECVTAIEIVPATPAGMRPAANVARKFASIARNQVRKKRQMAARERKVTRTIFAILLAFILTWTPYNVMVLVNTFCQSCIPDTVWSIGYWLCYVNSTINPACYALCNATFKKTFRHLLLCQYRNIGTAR
Method in brief: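 Material – HEK293 cells with M4 receptor and GIRK channels · Buffer or medium – pH 7.3 thallium assay buffer · Doses – one dose, 10 µM final · Timing – cells overnight at 37 °C, BTC-AM loading 1 h, reads 2 min total · Measured by – kinetic fluorescence with BTC-AM dye · Controls – carbachol and DMSO controls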

[7] = inhibitors of Sendai virus-induced IRF3 signaling, primary screen, TLR/RLR signaling modifier project, cell-based, Sendai virus stimulus, luciferase, 10K MLSCN set (AID 602276;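 active = inhibition at or above 50% at 10 µM; inactive = inhibition below 50%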;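 also: firefly luciferase from ISG56 promoter only with Renilla not read in this screen; 0% = Sendai virus plus DMSO and 100% = medium plus DMSO without virus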); conditions: HEK293 RL24 IRF3 luciferase reporter, at 10 µM, stronger effect = higher value
[8] = inhibitors of poly I:C-induced TLR3 signaling, primary screen, cell-based, poly I:C stimulus, luciferase, 10K MLSCN set (AID 602277;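 active = inhibition of the reporter signal at or above 50%; inactive = inhibition below 50%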); conditions: HEK293-TLR3 RL24 IRF3 luciferase reporter, at 10 µM, stronger effect = higher value

Row | Structure (SMILES) | cell count [1] | inhibition [1] | inhibition of aggregation [2] | nuclei count [2] [%] | inhibition [3] | nuclei count [3] [%] | fluorescence slope [4] | NADPH fluorescence slope [5] | fluorescence slope [6] | inhibition [7] | inhibition [8]
1 | COC(=O)c1[nH]c2c(c1C)C(=O)CC(c1cccs1)C2 (centres undefined) | 315 | 4.5% (inactive) | -123% (inactive) | 2 | -126% (inactive) | 134 | -0.473 (inactive) | -2.2e-05 (inactive) | 0.00476 (inactive) | 34.9% (inactive) | 79.5% (active)
2 | Cc1ccc(-c2nnn(CC(=O)NC3CC4CCC3C4)n2)cc1 (centres undefined) | 239 | -5% (inactive) | 15.8% (inactive) | 77.6 | 3.6% (inactive) | 102 | -0.563 (inactive) | -4.4e-05 (inactive) | 0.00799 (inactive) | 7.26% (inactive) | -0.548% (inactive)
3 | O=C(CSc1ccc(Cl)cc1)OCc1nnc(-c2ccccc2)o1 | 503 | -1.1% (inactive) | 8.3% (inactive) | 108 | -46.5% (inactive) | 115 | -0.613 (inactive) | 6.8e-05 (inactive) | 0.00469 (inactive) | -5.35% (inactive) | -4.44% (inactive)
4 | Cc1ccc(C2N(c3ccc(Cl)c(Cl)c3)C(=O)C3CCCN32)o1 (centres undefined) | 495 | -1.5% (inactive) | 7.9% (inactive) | 98.2 | -11.2% (inactive) | 97 | -0.561 (inactive) | -2e-05 (inactive) | 0.0047 (inactive) | 16.9% (inactive) | 18.1% (inactive)
5 | O=C(CCCCn1c(=O)[nH]c2ccsc2c1=O)NCc1cccnc1 | 684 | -1% (inactive) | 5% (inactive) | 99.7 | 3.5% (inactive) | 119 | -0.46 (inactive) | -5.1e-05 (inactive) | 0.00456 (inactive) | 17% (inactive) | 15.3% (inactive)
6 | COc1ccc(S(=O)(=O)N2CCN(C3CCCCCCC3)CC2)cc1 | 360 | 2% (inactive) | 5.1% (inactive) | 105 | -8.4% (inactive) | 108 | -0.533 (inactive) | -5.6e-05 (inactive) | 0.00334 (inactive) | 16.2% (inactive) | 24.3% (inactive)
7 | O=C(NCc1ccco1)C1CC(=O)N(c2ccc(F)cc2)C1 (centres undefined) | 375 | 3.6% (inactive) | -0.9% (inactive) | 97.4 | -34.5% (inactive) | 124 | -0.593 (inactive) | -2e-05 (inactive) | 0.00568 (inactive) | 3.07% (inactive) | 12% (inactive)
8 | C=CCN1C(=O)/C(=C2/Sc3ccccc3N2C)SC1=Nc1c(C)n[nH]c1C | 401 | -0.2% (inactive) | -18.2% (inactive) | 103 | -70.1% (inactive) | 106 | -0.519 (inactive) | -2.3e-05 (inactive) | 0.00378 (inactive) | 12.6% (inactive) | 10.1% (inactive)
9 | O=C(O)CCn1c(SCc2ccccc2)nc2ccccc21 | 423 | -4.4% (inactive) | 25% (inactive) | 73.9 | -33.6% (inactive) | 93.6 | -0.505 (inactive) | -2.4e-05 (inactive) | 0.00554 (inactive) | -9.99% (inactive) | -40.3% (inactive)

From PubChem BioAssay
